# Reference: ChEMBL document CHEMBL1134409, “Design, synthesis, and discovery of a novel CCR1 antagonist” (J Med Chem, 2001)
# Legend:
# [1] = target: T1, C-C chemokine receptor type 1 (Mus musculus, UniProt P51675); experiment: Inhibitory activity against [125I]-MIP-1 alpha binding to mouse CCR1 receptors.
# T1 sequence (P51675 whole entry): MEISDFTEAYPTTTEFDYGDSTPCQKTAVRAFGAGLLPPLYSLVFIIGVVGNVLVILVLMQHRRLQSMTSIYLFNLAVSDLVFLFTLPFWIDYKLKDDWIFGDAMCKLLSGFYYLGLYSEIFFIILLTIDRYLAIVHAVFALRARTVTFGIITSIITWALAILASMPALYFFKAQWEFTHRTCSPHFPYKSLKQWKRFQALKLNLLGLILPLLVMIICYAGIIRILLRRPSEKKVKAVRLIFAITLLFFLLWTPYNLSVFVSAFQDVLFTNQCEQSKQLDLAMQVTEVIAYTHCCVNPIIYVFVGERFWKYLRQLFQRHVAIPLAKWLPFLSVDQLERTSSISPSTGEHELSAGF
# Procedure, shortened: (§1)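 Whole-cell binding. CHO cells transfected with the CCR receptor were detached with PBS(-) containing 2 mM EDTA and resuspended in Krebs-Ringer phosphate buffer with 0.1% BSA and 0.1% glucose. 1 × 10^5 cells were incubated with 50 pM 125I-chemokine plus antagonist for 1 h at 37 °C to reach equilibrium. Nonspecific binding was taken with 100 nM unlabeled chemokine. Ice-cold buffer was then added.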
# [2] = target: T2, C-C chemokine receptor type 1 (Homo sapiens, UniProt P32246); experiment: Inhibitory activity against [125I]-MIP-1 alpha binding to human CCR1 receptors.; procedure, shortened: as §1
# T2 sequence (P32246 whole entry): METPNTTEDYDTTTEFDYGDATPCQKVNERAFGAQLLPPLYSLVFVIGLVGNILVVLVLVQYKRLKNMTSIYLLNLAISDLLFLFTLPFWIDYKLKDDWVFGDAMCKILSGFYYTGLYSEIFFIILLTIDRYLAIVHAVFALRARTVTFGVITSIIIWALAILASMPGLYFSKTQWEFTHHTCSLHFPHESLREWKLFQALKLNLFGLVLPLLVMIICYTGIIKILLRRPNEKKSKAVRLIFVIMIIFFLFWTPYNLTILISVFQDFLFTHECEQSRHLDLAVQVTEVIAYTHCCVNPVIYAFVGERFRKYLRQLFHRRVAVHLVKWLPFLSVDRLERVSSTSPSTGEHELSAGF
# [3] = target: T3, C-C chemokine receptor type 4 (Homo sapiens, UniProt P51679); experiment: Inhibitory activity against […] induced increase in intracellular [Ca2+] in KU812 cells expressing human CCR4 receptor; type: functional, cell-based
# T3 sequence (P51679 whole entry): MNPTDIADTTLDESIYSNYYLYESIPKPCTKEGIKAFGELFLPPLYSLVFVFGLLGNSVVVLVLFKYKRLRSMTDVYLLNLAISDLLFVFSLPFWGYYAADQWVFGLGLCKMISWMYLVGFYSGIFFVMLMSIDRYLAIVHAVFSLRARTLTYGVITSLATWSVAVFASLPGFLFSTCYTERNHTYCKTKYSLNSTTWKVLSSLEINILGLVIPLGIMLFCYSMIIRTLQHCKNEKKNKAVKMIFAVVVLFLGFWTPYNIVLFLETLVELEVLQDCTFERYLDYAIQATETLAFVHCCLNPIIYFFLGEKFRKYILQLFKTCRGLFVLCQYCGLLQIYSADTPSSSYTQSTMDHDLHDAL
# Procedure, shortened: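 Calcium rise evoked by TARC in KU812 cells.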
# [4] = Inhibitory activity of I-interleukin-8-binding to human neutrophil at human CXCR1,2 receptor
# Procedure, shortened: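 125I-interleukin-8 binding to human neutrophil membranes.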
# [5] = target: T1, C-C chemokine receptor type 1; experiment: inhibitory activity against MIP-1 alpha- induced [Ca2+] response in U937 cells expressing mouse CCR1 receptor; type: functional, cell-based, U-937
# Procedure, shortened: (§2)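 Calcium flux in U937 cells transfected with CCR receptors, loaded with 1 µM Fura-2 AM for 30 min at 37 °C, washed twice and resuspended at 1×10^6 cells/mL in Krebs-Henseleit-Hepes buffer with 0.1% BSA. Stirred cuvette fluorescence read at 37 °C, excitation 340 and 380 nm, emission 510 nm, after chemokine stimulation.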
# [6] = target: T1, C-C chemokine receptor type 1; experiment: Inhibitory activity against 125 I -MIP-1 alpha binding to mouse CCR1 receptors
# Procedure, shortened: (§3)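 CCR-transfected CHO cells, detached with PBS(-)/2 mM EDTA, in Krebs-Ringer phosphate buffer with 0.1% BSA and 0.1% glucose. 1×10^5 cells incubated with 50 pM 125I-chemokine plus antagonist, 1 h at 37 °C to equilibrium. Nonspecific binding measured with 100 nM unlabeled chemokine. Reaction stopped with ice-cold binding buffer.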
# [7] = target: T4, C-C chemokine receptor type 3 (Homo sapiens, UniProt P51677); experiment: Inhibitory activity against I-Eotaxin induced [Ca2+] response in human CCR3 receptor; type: functional; procedure, shortened: as §2
# T4 sequence (P51677 whole entry): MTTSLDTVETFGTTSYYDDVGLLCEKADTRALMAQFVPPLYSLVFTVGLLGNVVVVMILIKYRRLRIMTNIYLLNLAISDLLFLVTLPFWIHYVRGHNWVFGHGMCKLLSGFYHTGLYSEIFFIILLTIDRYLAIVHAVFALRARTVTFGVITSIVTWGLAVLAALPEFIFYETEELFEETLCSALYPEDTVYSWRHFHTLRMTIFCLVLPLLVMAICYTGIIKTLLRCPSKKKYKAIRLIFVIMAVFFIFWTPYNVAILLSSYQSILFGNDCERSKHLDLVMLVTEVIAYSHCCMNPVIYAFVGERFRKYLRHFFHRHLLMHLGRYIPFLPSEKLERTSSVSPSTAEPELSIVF
# [8] = target: T5, Probable C-C chemokine receptor type 3 (Mus musculus, UniProt P51678); experiment: Inhibitory activity against I-Eotaxin induced [Ca2+] response in mouse CCR3 receptor; type: functional
# T5 sequence (P51678 whole entry): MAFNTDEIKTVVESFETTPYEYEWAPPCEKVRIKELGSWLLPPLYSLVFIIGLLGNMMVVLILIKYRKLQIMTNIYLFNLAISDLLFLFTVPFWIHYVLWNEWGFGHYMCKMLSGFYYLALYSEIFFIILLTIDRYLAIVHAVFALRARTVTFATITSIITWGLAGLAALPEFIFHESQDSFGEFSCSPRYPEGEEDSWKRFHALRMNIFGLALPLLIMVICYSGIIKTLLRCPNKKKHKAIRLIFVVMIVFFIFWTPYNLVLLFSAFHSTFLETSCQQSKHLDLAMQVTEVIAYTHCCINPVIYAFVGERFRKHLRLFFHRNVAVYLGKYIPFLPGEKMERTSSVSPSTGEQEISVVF
# Procedure, shortened: (§4)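 U937 cells transfected with the CCR receptor were loaded with 1 µM Fura-2 AM for 30 min at 37 °C and washed twice. They were resuspended at 1 × 10^6 cells/mL in Krebs-Henseleit-HEPES with 0.1% BSA. The stirred cuvette suspension was read at 37 °C for chemokine-induced fluorescence change, with excitation at 340 and 380 nm and emission at 510 nm.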
# [9] = Inhibitory activity of Fractalkine-induced increase in [Ca2+] Conc. in HEL cells at human CX3CR1 receptor; type: functional, cell-based
# Procedure, shortened: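 Calcium rise evoked by fractalkine in HEL cells.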
# [10] = target: T4, C-C chemokine receptor type 3; experiment: Inhibitory activity against I-Eotaxin binding to human CCR3 receptors; procedure, shortened: as §3
# [11] = target: T2, C-C chemokine receptor type 1; experiment: Inhibitory activity against MIP-1 alpha- induced [Ca2+] response in U937 cells expressing human CCR1 receptor; type: functional, cell-based, U-937; procedure, shortened: as §4
# [12] = target: T5, Probable C-C chemokine receptor type 3; experiment: Inhibitory activity against I-Eotaxin alpha binding to mouse CCR3 receptors; procedure, shortened: as §1
# [13] = target: C-C chemokine receptor type 2 (Homo sapiens, UniProt P41597); experiment: Inhibitory activity in human CCR2b receptor
# [14] = target: C-C chemokine receptor type 5 (Homo sapiens, UniProt P51681); experiment: Inhibition of RANTES binding to C-C chemokine receptor type 5
# Procedure, shortened: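 CCR5 binding was done on membranes, following the kit manufacturer's instructions.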
# C-C chemokine receptor type 5, sequence (P51681 whole entry): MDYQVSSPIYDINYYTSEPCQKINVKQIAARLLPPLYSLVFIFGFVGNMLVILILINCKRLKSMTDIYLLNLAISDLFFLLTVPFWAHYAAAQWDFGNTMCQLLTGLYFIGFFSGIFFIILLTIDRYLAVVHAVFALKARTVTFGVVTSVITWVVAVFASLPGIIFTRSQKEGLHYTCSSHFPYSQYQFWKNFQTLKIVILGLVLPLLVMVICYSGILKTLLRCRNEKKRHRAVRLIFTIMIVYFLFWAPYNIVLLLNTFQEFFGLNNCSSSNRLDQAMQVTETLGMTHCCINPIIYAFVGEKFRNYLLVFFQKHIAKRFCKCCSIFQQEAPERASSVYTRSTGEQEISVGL
# C-C chemokine receptor type 2, sequence (P41597 whole entry): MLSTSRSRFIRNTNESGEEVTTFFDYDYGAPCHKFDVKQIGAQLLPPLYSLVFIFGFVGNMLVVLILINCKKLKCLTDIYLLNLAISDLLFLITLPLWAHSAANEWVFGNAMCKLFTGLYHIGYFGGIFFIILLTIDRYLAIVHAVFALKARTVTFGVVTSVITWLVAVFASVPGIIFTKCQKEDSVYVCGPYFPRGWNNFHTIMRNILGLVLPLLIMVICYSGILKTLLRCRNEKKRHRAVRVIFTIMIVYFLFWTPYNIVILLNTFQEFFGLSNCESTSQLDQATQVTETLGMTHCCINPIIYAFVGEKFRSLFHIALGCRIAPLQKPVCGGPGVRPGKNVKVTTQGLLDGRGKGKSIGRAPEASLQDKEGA
Compound,IC50 [1] [nM],IC50 [2] [nM],further results
CC[N+]1(C/C2=C/CCCCCC2)CCC(NC(=O)C2c3cc(Br)ccc3Oc3ccc(Br)cc32)CC1 (stereo unspecified),12,1.9,–
CC[N+]1(C/C2=C/CCCCCC2)CCC(NC(=O)C2c3cc(Cl)ccc3Oc3ccc(Cl)cc32)CC1 (stereo in doubt; 2q-1),5.8,0.9,IC50 [3]: > 10000 nM; IC50 [4]: > 1000 nM; IC50 [5]: 21 nM; IC50 [6]: 5.8 nM; IC50 [7]: 6.1 nM; IC50 [8]: 360 nM; IC50 [9]: > 10000 nM; IC50 [10]: 0.58 nM; IC50 [11]: 0.73 nM; IC50 [12]: 460 nM; IC50 [13]: > 1000 nM; IC50 [14]: > 1000 nM
C[N+]1(CC2CCCCCCC2)CCC(NC(=O)c2c3ccccc3cc3ccccc23)CC1 (stereo unspecified),> 10000,1800,–
O=C(NC1CCN(C/C2=C/CCCCCC2)CC1)C1c2cc(Cl)ccc2Oc2ccc(Cl)cc21,1900,240,–
O=C(NC1CCN(CC2CCCCCCC2)CC1)C(c1ccccc1)c1ccccc1,> 10000,1100,–
CC[N+]1(C/C2=C/CCCCCC2)CCC(NC(=O)C2c3cc(Cl)ccc3Oc3ccc(Cl)cc32)CC1 (stereo in doubt; 2q),12,1.2,–
C[N+]1(CC2CCCCCCC2)CCC(NC(=O)C2c3cc(Br)ccc3Oc3ccc(Br)cc32)CC1 (stereo unspecified),240,–,–
O=C(NC1CCN(CC2CCCCCCC2)CC1)C1c2ccccc2Oc2ccccc21,> 10000,140,–
O=C(NC1CC[N+](Cc2ccccc2)(CC2CCCCCCC2)CC1)C1c2ccccc2Oc2ccccc21 (stereo unspecified),1300,370,–
O=C(NC1CCN(C/C2=C/CCCCCC2)CC1)C1c2ccccc2Oc2ccccc21,590,51,–
C[N+]1(CC2CCCCCCC2)CCC(NC(=O)C(c2ccccc2)c2ccccc2)CC1 (stereo unspecified),> 10000,800,–
O=C(NC1CCN(C/C2=C/CCCCCC2)CC1)C1c2cc(Br)ccc2Oc2ccc(Br)cc21,2500,150,–
O=C(NC1CCN(CC2CCCCC2)CC1)C1c2ccccc2Oc2ccccc21,> 10000,200,–
CC[N+]1(CC2CCCCCCC2)CCC(NC(=O)C2c3ccccc3Oc3ccccc32)CC1 (stereo unspecified),660,–,–
CC[N+]1(CC2CCCCCCC2)CCC(NC(=O)C2c3cc(Br)ccc3Oc3ccc(Br)cc32)CC1 (stereo unspecified),140,3.3,–
CCCCCCN1CCC(NC(=O)C2c3ccccc3Oc3ccccc32)CC1,> 10000,510,–
CCCC[N+]1(CC2CCCCCCC2)CCC(NC(=O)C2c3ccccc3Oc3ccccc32)CC1 (stereo unspecified),380,5,–
CCC[N+]1(C/C2=C/CCCCCC2)CCC(NC(=O)C2c3ccccc3Oc3ccccc32)CC1 (stereo unspecified),270,2.8,–
